Consider six compounds from ChEMBL document CHEMBL1122190, “Mammary tumor inhibiting effect of 3,3'-diacetoxy-alpha, beta-dialkylstilbenes and of related stilbene oxides” (1982).

The structures appear in SMILES notation.

For experiment [1], the target named is T1, Estrogen receptor (Mus musculus) (UniProt O08537+P19785). In words: Uterotrophic activity in mice at 50 ug dose. Format: functional, tissue-based. As to conditions: Uterus. Put shortly: (§1)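 Dorfman uterine weight test in immature female NMRI mice (20 days old at start, 10-12 g; ten per group). Compound given sc daily in olive oil for 3 days. Animals killed 24 h after last injection; uteri removed, dried at 100 °C for 24 h and weighed.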

Experiment [2] concerns the target T1, Estrogen receptor (Mus musculus). In words: Percent inhibition of estrone-stimulated uterine growth in immature mouse at 100 ug dose. It counts as functional. A digest of the protocol:
(§2)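 Dorfman uterine weight test in immature female NMRI mice, ten per group, 20 days old and 10-12 g at start. Compounds were given in olive oil sc once daily for 3 days. Mice were killed 24 h after the last injection, and uteri were removed, dried at 100 °C for 24 h and weighed.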

Experiment [3] has the same target. Kind of experiment: Antiuterotrophic activity in mice at 5 ug dose. It counts as functional. Put shortly:
as §2

The target is the same in experiment [4]. Kind of experiment: Antiuterotrophic activity in mice at 100 ug dose. Format: functional. A digest of the protocol:
as §2

Experiment [5] has the same target. Kind of experiment: Uterotrophic activity in mice at 100 ug dose. Format: functional, tissue-based. As to conditions: Uterus. A digest of the protocol:
as §2

For experiment [6] the target is unchanged. Kind of experiment: Uterotrophic activity in mice at 500 ug dose. It counts as functional, tissue-based. As to conditions: Uterus. Put shortly: as §1
Experiment [7] has as its system Estrogen receptor (Bos taurus). Kind of experiment: In vitro relative binding affinity for Estrogen receptor compared to [3H]estradiol.
In experiment [8] the test system is Mus musculus. Kind of experiment: Effect on estrogen and progesterone receptors positive hormone-dependent postmenopausal human mammary carcinoma tumor growth in nude mice at 2.8 mg/kg/day. Format: functional. Put shortly:
(§3)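 Nude mice carried serially transplanted hormone-dependent human mammary carcinoma. Compounds in olive oil were given sc 6 times a week for 4-5 weeks. Two tumor diameters were measured weekly, and size at treatment start was set as 1. Tumor size was averaged after 5 weeks of therapy.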

Experiment [9] addresses T1, Estrogen receptor (Mus musculus). Kind of experiment: Uterotrophic activity in mice at 5 ug dose. It counts as functional, tissue-based. As to conditions: Uterus. A digest of the protocol: as §1
The target is the same in experiment [10]. In words: Antiuterotrophic activity in mice at 25 ug dose. It counts as functional. A digest of the protocol: as §2
For experiment [11] the target is unchanged. Kind of experiment: Percent inhibition of estrone-stimulated uterine growth in immature mouse at 5 ug dose. Format: functional. A digest of the protocol: as §2
Experiment [12] has the same target. Kind of experiment: Percent inhibition of estrone-stimulated uterine growth in immature mouse at 25 ug dose. Format: functional. Put shortly: as §2
Experiment [13] relates to Mus musculus. In words: Effect on estrogen and progesterone receptors positive hormone-dependent postmenopausal human mammary carcinoma tumor growth in nude mice at 3.0 mg/kg/day. It counts as functional. A digest of the protocol:
as §3

Experiment [14] concerns the target T1, Estrogen receptor (Mus musculus). The note with it: Uterus.
Experiment [15] has the same target. In words: Uterotrophic activity in mice at 10 ug dose. The note with it: Uterus. It counts as functional, tissue-based. A digest of the protocol:
as §2

For experiment [16] the target is unchanged. In words: Antiuterotrophic activity in mice at 50 ug dose. Format: functional. Put shortly: as §2
The subject of experiment [17] is Mus musculus. Kind of experiment: Effect on estrogen and progesterone receptors positive hormone-dependent postmenopausal human mammary carcinoma tumor growth in nude mice at 2.6 mg/kg/day. It counts as functional. Put shortly:
as §3

For experiment [18], the target named is T1, Estrogen receptor (Mus musculus). In words: Uterotrophic activity in mice at 1 ug dose. As to conditions: Uterus. It counts as functional, tissue-based. A digest of the protocol:
as §2

The target is the same in experiment [19]. Kind of experiment: Percent inhibition of estrone-stimulated uterine growth in immature mouse at 50 ug dose. Format: functional. Put shortly:
as §2

The subject of experiment [20] is Mus musculus. Kind of experiment: Effect on estrogen and progesterone receptors positive hormone-dependent postmenopausal human mammary carcinoma tumor growth in nude mice at 2.4 mg/kg/day. It counts as functional. A digest of the protocol:
as §3

Experiment [21] has as its target T1, Estrogen receptor (Mus musculus). Kind of experiment: Antiuterotrophic activity in mice at 250 ug dose. It counts as functional. Put shortly:
as §2

Experiment [22] shares this target. Kind of experiment: Percent inhibition of estrone-stimulated uterine growth in immature mouse at 250 ug dose. Format: functional. Put shortly: as §2

T1 sequence (O08537 whole entry, looked up): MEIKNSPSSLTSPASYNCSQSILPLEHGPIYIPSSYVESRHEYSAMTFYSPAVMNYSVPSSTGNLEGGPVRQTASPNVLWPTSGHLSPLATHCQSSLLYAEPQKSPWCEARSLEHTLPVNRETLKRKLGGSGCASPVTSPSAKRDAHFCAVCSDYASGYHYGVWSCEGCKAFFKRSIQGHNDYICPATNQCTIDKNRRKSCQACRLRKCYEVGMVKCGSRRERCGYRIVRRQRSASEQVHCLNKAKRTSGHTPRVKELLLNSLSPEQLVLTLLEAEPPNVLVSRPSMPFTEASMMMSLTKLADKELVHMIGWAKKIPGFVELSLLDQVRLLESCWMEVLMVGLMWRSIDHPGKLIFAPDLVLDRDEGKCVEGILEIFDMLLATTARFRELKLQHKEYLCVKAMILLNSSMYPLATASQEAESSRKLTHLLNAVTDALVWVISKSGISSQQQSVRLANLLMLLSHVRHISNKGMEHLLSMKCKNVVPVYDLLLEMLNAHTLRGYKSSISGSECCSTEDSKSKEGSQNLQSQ
T1 sequence (P19785 whole entry, looked up): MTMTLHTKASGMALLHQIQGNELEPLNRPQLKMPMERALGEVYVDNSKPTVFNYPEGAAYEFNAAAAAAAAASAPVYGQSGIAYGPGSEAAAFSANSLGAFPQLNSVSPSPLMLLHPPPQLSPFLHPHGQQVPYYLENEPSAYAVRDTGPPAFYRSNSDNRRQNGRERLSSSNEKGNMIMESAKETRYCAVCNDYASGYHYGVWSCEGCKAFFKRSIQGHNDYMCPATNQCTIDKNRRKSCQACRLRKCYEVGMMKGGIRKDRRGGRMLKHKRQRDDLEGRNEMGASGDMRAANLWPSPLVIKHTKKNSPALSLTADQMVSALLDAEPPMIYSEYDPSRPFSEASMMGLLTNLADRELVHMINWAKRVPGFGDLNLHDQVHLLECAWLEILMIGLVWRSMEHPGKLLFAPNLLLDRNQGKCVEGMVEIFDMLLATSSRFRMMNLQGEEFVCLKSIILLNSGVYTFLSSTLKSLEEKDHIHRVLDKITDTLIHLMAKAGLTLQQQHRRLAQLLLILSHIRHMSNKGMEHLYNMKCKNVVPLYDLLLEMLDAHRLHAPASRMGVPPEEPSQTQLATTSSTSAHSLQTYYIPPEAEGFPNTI

Broadly, the inhibition is the relative decrease from the control value, in per cent. `CCCC1(c2cccc(OC(C)=O)c2)OC1(CCC)c1cccc(OC(C)=O)c1` (stereo not drawn): the Effect is 22.1 in experiment [1]; 34.1 in [3]; 39.4 in experiment [4]; 31.1 in experiment [5]; 33.3 in experiment [6]; 21.8 in experiment [9]. The compound further had an Effect in experiment [10] of 36.3. Besides, the inhibition in [2] worked out at 0%; in experiment [11], 15.6%; in [12], 7.8%. In addition, the RBA in experiment [7] is 1.7%. Also, the Tumor size in the experiment on Mus musculus [8] turned out to be 1.85.

Take `CCCC/C(=C(/CCCC)c1cccc(OC(C)=O)c1)c1cccc(OC(C)=O)c1`: the Tumor size with Mus musculus [13] is given as 4.1. The same compound registered an RBA in [7] of 0.6%.

In experiment [14], `C[C@]12CC[C@@H]3c4ccc(O)cc4CC[C@H]3[C@@H]1CCC2=O` returned an Effect of 40.7.

As for `CCC1(c2cccc(OC(C)=O)c2)OC1(CC)c1cccc(OC(C)=O)c1` (stereo not drawn), the Effect was 33.4 in experiment [1]; 33.2 in experiment [3]; 30.3 in experiment [15]; 43.7 in [4]; 36.4 in experiment [16]; 36.2 in experiment [5]. Moreover, the Effect in [18] was 22.2; in [6], 38.6. For the same compound, the inhibition came to 0% in experiment [2], 33.5% in experiment [11] and 22.6% in experiment [19]. Further, the Tumor size in the experiment with Mus musculus [17] came out at 2.38. This compound also returned an RBA in experiment [7] of 4.2%.

In experiment [7], `CCC/C(=C(/CCC)c1cccc(OC(C)=O)c1)c1cccc(OC(C)=O)c1` registered an RBA of 1.3%. In the experiment on Mus musculus [8], this compound showed a Tumor size of 2.32.

On to `CC(=O)Oc1cccc(C2(C)OC2(C)c2cccc(OC(C)=O)c2)c1` (stereo not drawn), for which the Tumor size with Mus musculus [20] amounted to 2.72. Further, the inhibition in [2] worked out at 33.4%; in experiment [22] it was 31.7%; in experiment [11], 17.4%; in [12], 23%. Moreover, the Effect in [21] amounted to 33.1; in experiment [3], 37.9; in experiment [15], 17; in [4] it was 32.6; in experiment [5], 15; in experiment [6] it was 20.6. Besides, the Effect in experiment [10] came to 36.1. Moreover, the RBA in experiment [7] turned out to be 0.8%.
